Data on five molecules can be found in ChEMBL document CHEMBL4715798, “Structure-Based Optimization of Multifunctional Agonists for Opioid and Neuropeptide FF Receptors with Potent Nontolerance Forming Analgesic Activities” (J Med Chem, 2016).

Activity calls are given as the source filed them. The calls are words filed in the database; no cut-off is given here. Non-standard residues stand in square brackets, D forms with d. Residues, ends and D or L forms follow the SMILES beside them.

The subject of assay [1] is Mus musculus. As to the kind of experiment: Antinociceptive activity in mouse assessed as development of tolerance dosed repeated icv injections for 6 days by radiant heat tail-flick test. Type of assay: functional, organism-based. The settings on record: time 6.0 day. Put shortly: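 Tail-flick test in mice. Peptide was given icv once daily for 6 days at a fixed dose. Antinociceptive responses to the same dose on day 1 and day 6 were compared to judge tolerance. Values are mean ± SEM.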

For assay [2], the target named is Kappa-type opioid receptor (Homo sapiens, UniProt P41145). The experiment in a line: Agonist activity at kappa opioid receptor (unknown origin) expressed in HEK293-A cells assessed as reduction in forskolin-induced cAMP accumulation incubated for 30 mins by competition PKA binding assay. Type of assay: functional, cell-based. Put shortly:
(§1)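 cAMP functional read-out in transfected cells. Log EC50 ± standard error was obtained by nonlinear regression of data from at least three independent experiments run in duplicate.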
For orientation: cAMP levels reflect the balance of adenylyl cyclase and phosphodiesterase activity.

For assay [3], the target named is T1, Neuropeptide FF receptor 1 (Homo sapiens, UniProt Q9GZQ6). As to the kind of experiment: Agonist activity at NPFFR1 (unknown origin) expressed in HEK293-A cells assessed as reduction in forskolin-induced cAMP accumulation incubated for 30 mins by competition PKA binding assay relative to Tyr-D-Ala-Gly-Phe-Gln-Pro-Gln-Arg-Phe-NH2. Type of assay: functional, cell-based. The settings on record: filed as agonist. Put shortly:
as §1

Assay [4] deals with T1, Neuropeptide FF receptor 1. As to the kind of experiment: Agonist activity at NPFFR1 (unknown origin) expressed in HEK293-A cells assessed as reduction in forskolin-induced cAMP accumulation incubated for 30 mins by competition PKA binding assay. It is filed as functional, cell-based. A digest of the protocol: as §1
In assay [5] the target is T2, Mu-type opioid receptor (Homo sapiens, UniProt P35372). As to the kind of experiment: Agonist activity at mu opioid receptor (unknown origin) expressed in HEK293-A cells assessed as reduction in forskolin-induced cAMP accumulation incubated for 30 mins by competition PKA binding assay. It is filed as functional, cell-based. To be noted: read-out: EC50. Put shortly: as §1

For assay [6], the system named is Mus musculus. As to the kind of experiment: Antinociceptive activity in mouse dosed repeated icv injections for 6 days by radiant heat tail-flick test. It is filed as functional. To be noted: time 6 day. Put shortly: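 Mice received the same icv dose once daily for 6 days in the radiant heat tail-flick test. Tolerance was judged by comparing the antinociceptive response on day 1 with day 6. Values are mean ± SEM.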

Assay [7] has as its target T3, Delta-type opioid receptor (Homo sapiens, UniProt P41143). As to the kind of experiment: Agonist activity at delta opioid receptor (unknown origin) expressed in HEK293-A cells assessed as reduction in forskolin-induced cAMP accumulation incubated for 30 mins by competition PKA binding assay. It is filed as functional, cell-based. A digest of the protocol: as §1
Assay [8] deals with T4, Neuropeptide FF receptor 2 (Homo sapiens, UniProt Q9Y5X5). As to the kind of experiment: Agonist activity at NPFFR2 (unknown origin) expressed in HEK293-A cells assessed as reduction in forskolin-induced cAMP accumulation incubated for 30 mins by competition PKA binding assay. It is filed as functional, cell-based. Put shortly:
as §1

The target of assay [9] is T4, Neuropeptide FF receptor 2. The experiment in a line: Agonist activity at NPFFR2 (unknown origin) expressed in HEK293-A cells assessed as reduction in forskolin-induced cAMP accumulation incubated for 30 mins by competition PKA binding assay relative to Tyr-D-Ala-Gly-Phe-Gln-Pro-Gln-Arg-Phe-NH2. To be noted: filed as agonist. It is filed as functional, cell-based. A digest of the protocol: as §1

For assay [10], the target named is T3, Delta-type opioid receptor. As to the kind of experiment: Agonist activity at delta opioid receptor (unknown origin) expressed in HEK293-A cells assessed as reduction in forskolin-induced cAMP accumulation incubated for 30 mins by competition PKA binding assay relative to Tyr-D-Ala-Gly-Phe-Gln-Pro-Gln-Arg-Phe-NH2. Type of assay: functional, cell-based. The settings on record: filed as agonist. A digest of the protocol:
as §1

For assay [11], the target named is T2, Mu-type opioid receptor. The experiment in a line: Agonist activity at mu opioid receptor (unknown origin) expressed in HEK293-A cells assessed as reduction in forskolin-induced cAMP accumulation incubated for 30 mins by competition PKA binding assay relative to Tyr-D-Ala-Gly-Phe-Gln-Pro-Gln-Arg-Phe-NH2. Type of assay: functional, cell-based. The settings on record: filed as agonist. A digest of the protocol:
as §1

On to `CSCC[C@@H](NC(=O)[C@@H](N)Cc1ccc(O)cc1)C(=O)NCC(=O)N[C@@H](Cc1ccccc1)C(=O)N[C@@H](CCC(N)=O)C(=O)N1CCC[C@H]1C(=O)N[C@@H](CCC(N)=O)C(=O)N[C@@H](CCCNC(=N)N)C(=O)N[C@@H](Cc1ccccc1)C(N)=O`, for which, in the assay on Mus musculus [1], the outcome was inactive. Moreover, the EC50 in assay [2] stood at 1260 nM; in assay [4] (read-out: EC50), 661 nM; at Mu-type opioid receptor [5], 424 nM; in assay [7], 114 nM; in assay [8] (read-out: EC50) it was 41.3 nM. Moreover, the maximal response (Emax) in assay [3] stood at 73.5%; in [9], 57.9%; in assay [10], 84.7%; on Mu-type opioid receptor [11], 89.4%. The molecule also came in with an ED50 in the assay on Mus musculus [6] of 0.0314 nmol.

In the case of `N=C(N)NCCC[C@H](NC(=O)[C@H](CCC(N)=O)NC(=O)[C@@H]1CCCN1C(=O)[C@H](CCC(N)=O)NC(=O)[C@H](Cc1ccccc1)NC(=O)CNC(=O)[C@@H](CO)NC(=O)[C@@H](N)Cc1ccc(O)cc1)C(=O)N[C@@H](Cc1ccccc1)C(N)=O`, the outcome in the assay on Mus musculus [1] was inactive. In addition, the EC50 in [2] was 1470 nM; in assay [4] (read-out: EC50) it was 3200 nM; on Mu-type opioid receptor [5], 563 nM; in assay [7], 118 nM; in [8] (read-out: EC50) it was 254 nM; in assay [8] (read-out: pEC50 (converted)), 245 nM. Moreover, the Emax in assay [3] was found to be 82.3%; in assay [9], 63%; in assay [10] it was 84.9%; at Mu-type opioid receptor [11] it was 97.1%. Also, the ED50 in the assay with Mus musculus [6] is 0.6062 nmol.

Take `C[C@@H](NC(=O)[C@@H](N)Cc1ccc(O)cc1)C(=O)NCC(=O)N[C@@H](Cc1ccccc1)C(=O)NCC(=O)N1CCC[C@H]1C(=O)N[C@@H](CCC(N)=O)C(=O)N[C@@H](CCCNC(=N)N)C(=O)N[C@@H](Cc1ccccc1)C(N)=O` (H-Y[dA]GFGPQRF-NH2): in the assay on Mus musculus [1], the result was Active. Moreover, the EC50 in assay [2] is 1630 nM; in assay [4] (read-out: EC50), 881 nM; at Mu-type opioid receptor [5], 28.4 nM; in assay [7], 898 nM; in assay [8] (read-out: EC50) it was 185 nM. Besides, the Emax was determined as 66.8% in assay [3], 56.2% in [9], 75.7% in [10] and 80.4% on Mu-type opioid receptor [11]. In the assay with Mus musculus [6], this molecule displayed an ED50 of 0.4172 nmol.

For the molecule `CC(C)C[C@H](NC(=O)[C@H](Cc1ccccc1)NC(=O)CNC(=O)[C@@H](C)NC(=O)[C@@H](N)Cc1ccc(O)cc1)C(=O)N1CCC[C@H]1C(=O)N[C@@H](CCC(N)=O)C(=O)N[C@@H](CCCNC(=N)N)C(=O)N[C@@H](Cc1ccccc1)C(N)=O` (H-Y[dA]GFLPQRF-NH2), in the assay with Mus musculus [1], the result was Active. Moreover, the EC50 in assay [2] was 120 nM; in assay [4] (read-out: EC50), 54.4 nM; in assay [4] (read-out: pEC50 (converted)), 53.7 nM; at Mu-type opioid receptor [5], 250 nM; in assay [7] it was 49.3 nM; in assay [8] (read-out: EC50), 259 nM. The Emax worked out at 68.4% in assay [3], 57.3% in assay [9], 79.1% in assay [10] and 98.9% on Mu-type opioid receptor [11]. For the same molecule, the ED50 in the assay with Mus musculus [6] worked out at 0.1865 nmol.

`CSCC[C@H](NC(=O)[C@H](Cc1ccccc1)NC(=O)CNC(=O)[C@@H](C)NC(=O)[C@@H](N)Cc1ccc(O)cc1)C(=O)N1CCC[C@H]1C(=O)N[C@@H](CCC(N)=O)C(=O)N[C@@H](CCCNC(=N)N)C(=O)N[C@@H](Cc1ccccc1)C(N)=O` (H-Y[dA]GFMPQRF-NH2): the outcome in the assay on Mus musculus [1] was Active. Besides, the EC50 in assay [2] was 240 nM; in [4] (read-out: EC50), 301 nM; on Mu-type opioid receptor [5], 127 nM; in [7], 38.8 nM; in assay [8] (read-out: EC50), 87 nM. Moreover, the Emax in [3] came to 69.2%; in [9] it was 58.4%; in [10] it was 81.2%; on Mu-type opioid receptor [11], 89.2%. The molecule further showed an ED50 in the assay on Mus musculus [6] of 0.2967 nmol.

Usually Emax stands for the size of the effect at its maximum, as opposed to the concentration needed.
